One data set relates to Plasmodium falciparum. Nature of the data set: Antimalarial activity against chloroquine-sensitive Plasmodium falciparum Nigerian. The data set is classed as functional, organism-based. The procedure, abridged:
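In vitro IC50 values are means of at least two independent experiments, each run in duplicate.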

The subject of data set [1] is Plasmodium vinckei petteri. Nature of the data set: Antimalarial activity against Plasmodium vinckei petteri 279BY infected peroral daily dosed Swiss mice (Mus musculus) assessed as reduction in parasitaemia level measured after 4 days. In kind it is functional. The settings on record: po, 96 h. The procedure, abridged: (§1)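 Female Swiss mice were infected with P. vinckei petteri 279BY on day 0. Compound was given intraperitoneally or orally once daily for four consecutive days (days 1–4 post infection). Three doses were tested per compound, with 3 mice per dose. Parasitemia was monitored against untreated control, and cleared animals were followed 28 days for recrudescence. ED50 was derived from the dose series.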

In data set [2] the test system is Plasmodium vinckei petteri. As to the kind of experiment: Antimalarial activity against Plasmodium vinckei petteri 279BY infected in Swiss mice (Mus musculus) assessed as reduction in parasitaemia level at 10 mg/kg, intraperitoneal measured after 4 days. In kind it is functional. As to conditions: ip, 96 h. The procedure, abridged:
as §1

Data set [3] deals with Plasmodium vinckei petteri. As to the kind of experiment: Antimalarial activity against Plasmodium vinckei petteri 279BY infected in Swiss mice (Mus musculus) at 10 mg/kg, intraperitoneal after 4 days. In kind it is functional, organism-based. More on the design: dose 10 mg/kg. The procedure, abridged:
as §1

Data set [4] has as its system Plasmodium vinckei petteri. Nature of the data set: Antimalarial activity against Plasmodium vinckei petteri 279BY infected in Swiss mice (Mus musculus) assessed as reduction in parasitaemia level at 180 mg, perorally relative to control. The data set is classed as functional. Details: scale not given: the % may be the effect or the level left. The procedure, abridged: as §1

Data set [5] has as its system Plasmodium vinckei petteri. As to the kind of experiment: Antimalarial activity against Plasmodium vinckei petteri 279BY infected in Swiss mice (Mus musculus) assessed as reduction in parasitaemia level at 5 mg/kg, intraperitoneally relative to control. In kind it is functional. As to conditions: route intraperitoneal. Details: scale not given: the % may be the effect or the level left. The procedure, abridged:
as §1

The test system of data set [6] is Mus musculus. As to the kind of experiment: Toxicity in Plasmodium vinckei petteri 279BY infected Swiss mice (Mus musculus) at 5 mg/kg, intraperitoneally. In kind it is organism-based. More on the design: dose 5 mg/kg, route intraperitoneal. The settings on record: in vivo, ip.
Data set [7] concerns Plasmodium vinckei petteri. Nature of the data set: Antimalarial activity against Plasmodium vinckei petteri 279BY infected intraperitoneally daily dosed Swiss mice (Mus musculus) assessed as reduction in parasitaemia after 28 days. The data set is classed as functional. As to conditions: ip, 672 h. The procedure, abridged: as §1
Data set [8] has as its system Plasmodium vinckei petteri. Nature of the data set: Antimalarial activity against Plasmodium vinckei petteri 279BY infected in Swiss mice (Mus musculus) assessed as reduction in parasitaemia level at 90 mg/kg, perorally relative to control. In kind it is functional. Details: scale not given: the % may be the effect or the level left. The settings on record: route oral. The procedure, abridged:
as §1

The test system of data set [9] is Mus musculus. As to the kind of experiment: Toxicity in Plasmodium vinckei petteri 279BY infected Swiss mice (Mus musculus) at >10 mg/kg, intraperitoneally. The data set is classed as organism-based. As to conditions: in vivo, ip.

Active and inactive are the calls of the source. No cut-off for these calls is given here. Some results are limits rather than exact numbers.

The IC50 is the concentration that inhibits the measured activity by half. Usually ED50 stands for the midpoint of the dose-response relation. `CCn1c(CCCCCCCCCCCCc2noc(=O)n2CC)noc1=O`: in the data set with Plasmodium falciparum, half-maximal inhibition (IC50) was put at 10 µM. For the same molecule, the ED50 was more than 20 mg/kg in [1] and more than 10 mg/kg in [2].
The molecule `Cl.Cl.N=C(CCCCCCCCCCCCC(=N)NCc1ccccc1)NCc1ccccc1` displayed an IC50 with Plasmodium falciparum of 0.0046 µM. Besides, the ED50 in data set [1] was more than 90 mg/kg; in data set [2], more than 20 mg/kg. The outcome in data set [3] was inactive.
In turn, `COCCN/C(CCCCCCCCCCCC/C(=N/O)NCCOC)=N\O` showed an IC50 with Plasmodium falciparum of 2.95 µM. The Activity in [4] is 16%; in data set [5] it was 33%; in the data set with Mus musculus [6], “Toxic”. The ED50 in data set [1] is more than 180 mg/kg.
As to `N/C(CCCCCCCCCCCC/C(N)=N/O)=N\O`, the ED50 in data set [1] was 120 mg/kg.
`COCCNC(=N)CCCCCCCCCCCCC(=N)NCCOC.Cl.Cl` showed an IC50 in the data set on Plasmodium falciparum of 0.0092 µM. The ED50 in data set [1] is more than 90 mg/kg; in [2], 8 mg/kg; in [7] it was 8 mg/kg.
`CCNC(=N)CCCCCCCCCCCCC(=N)NCC.Cl.Cl`: the midpoint of inhibition with Plasmodium falciparum, the IC50, lay at 0.0094 µM. The values for the ED50 in data set [1], in data set [2] and in [7] were more than 180 mg/kg, 6.3 mg/kg and 6.3 mg/kg, respectively.
Consider `COCCn1c(CCCCCCCCCCCCc2noc(=O)n2CCOC)noc1=O`, for which the Activity in data set [8] was determined as 50%. This molecule also had an IC50 in the data set with Plasmodium falciparum of 6.45 µM. Moreover, the ED50 is 90 mg/kg in data set [1] and more than 20 mg/kg in [2].
For the molecule `CN/C(CCCCCCCCCCCC/C(=N/O)NC)=N\O`, in the data set with Plasmodium falciparum, 10.1 µM corresponded to half-maximal inhibition (IC50). Moreover, the ED50 in data set [1] is more than 180 mg/kg. Moreover, the Activity in [5] is 44%; in the data set on Mus musculus [6], “Toxic”.
Molecule `O=c1onc(CCCCCCCCCCCCc2noc(=O)n2Cc2ccccc2)n1Cc1ccccc1` gave an IC50 in the data set on Plasmodium falciparum of 4.95 µM. In addition, the ED50 in data set [1] is more than 90 mg/kg; in [2], more than 20 mg/kg.
`CNC(=N)CCCCCCCCCCCCC(=N)NC.Cl.Cl`: the Activity entry in the data set with Mus musculus [9] was “Toxic”. This molecule also displayed an IC50 in the data set with Plasmodium falciparum of 0.0144 µM. Moreover, in [1], the median effective dose (ED50) is more than 180 mg/kg. In addition, the result in data set [3] was inactive.
Turning to `CCN/C(CCCCCCCCCCCC/C(=N/O)NCC)=N\O`, the IC50 in the data set on Plasmodium falciparum was determined as 6.2 µM. Moreover, the Activity stood at 20% in data set [4] and 76% in [5]. Further, the ED50 in [1] is more than 180 mg/kg; in data set [2], 3.1 mg/kg.
On to `Cc1c(CCO)sc[n+]1CCCCCCCCCCCC[n+]1csc(CCO)c1C.[Br-].[Br-]` [ALBITIAZOLIUM BROMIDE], for which the values for the ED50 in data set [1] and in data set [2] were 13 mg/kg and 0.2 mg/kg, respectively.
Taken in the same sequence, the figures for `O=c1[nH]c(CCCCCCCCCCCCc2noc(=O)[nH]2)no1` were 100 mg/kg and more than 20 mg/kg.
Take `O/N=C(/CCCCCCCCCCCC/C(=N/O)NCc1ccccc1)NCc1ccccc1`: inhibition in the data set with Plasmodium falciparum was half-maximal at 1.04 µM (IC50). In addition, the ED50 in data set [1] was more than 90 mg/kg; in data set [2], more than 20 mg/kg.
On to `Cn1c(CCCCCCCCCCCCc2noc(=O)n2C)noc1=O`, for which the median effective dose (ED50) in data set [1] was more than 45 mg/kg; in data set [2] it was more than 20 mg/kg.
Consider `Cl.Cl.N=C(N)CCCCCCCCCCCCC(=N)N`, for which the ED50 was more than 100 mg/kg in [1] and more than 10 mg/kg in data set [2]. Moreover, the outcome in [3] was inactive.

Values taken from ChEMBL document CHEMBL1155337, “N-substituted bis-C-alkyloxadiazolones as dual effectors: efficient intermediates to amidoximes or amidines and prodrug candidates of potent antimalarials” (Bioorg Med Chem Lett, 2009).
